Screening data (PubChem)
SR-BI HDL uptake: inhibitors of SR-BI mediated HDL lipid uptake, primary screen, ldlA[mSR-BI] cells, fluorescence, single point; Scavenger receptor class B member 1 (Mus musculus), Q61009; ldlA[mSR-BI] CHO cells, DiI-HDL uptake fluorescence, 3 h; inhibition, % at 12.5 µM; 320,000 compounds, 0.96% hits; AID 488896, 2010;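 active = mean replicate inhibition of at least 70% and a set share of replicates each scoring 70 or more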
TLR4-MyD88 BLA: inhibitors of TLR4-MyD88 association in cells, primary screen, cell-based, HeLa CL3-4, BLA complementation, FRET ratio; Toll-like receptor 4 (Homo sapiens) + Myeloid differentiation primary response protein …; inhibition, % at 8.4 µM; HeLa CL3-4 TLR4/MyD88 BLA complementation; 200,000 compounds, 0.18% hits; in the data active = inhibition above about 25%
SR-BI uptake up: activators of SR-BI mediated DiI-HDL uptake, primary screen, ldlA[mSR-BI] CHO cells, DiI fluorescence; 3 h; 100 = double the neutral-control signal; activation, % at 12.5 µM; 320,000 compounds, 0.096% hits; AID 504775, 2011;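 active = mean replicate activation of at least 60% and every replicate at or above 60%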
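Assay system: CHO ldlA[mSR-BI] cells, LDL receptor-null, SR-BI overexpressing; medium: Ham's F12 with 0.5% BSA, HEPES 25 mM, pH 7.4; also added: DiI-HDL 10 µg/mL; timing: 3 h uptake period with compound, 37 °C; signal: DiI fluorescence, bottom read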
TLR9-MyD88 inh: inhibitors of TLR9-MyD88 association in cells, primary screen, cell-based, CHO, BLA complementation, fluorescence; inhibition, % at 4.98 µM; AID 504734, 2011; 340,000 compounds, 0.21% hits; Toll-like receptor 9 (Homo sapiens) + Myeloid differentiation primary response protein …; CCF4 FRET ratio;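 active = inhibition above the mean over all tested compounds plus 3 SD, cut at about 21% in these data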
Lipid droplet: inhibitors of hepatocyte lipid droplet formation, primary screen, imaging, high-throughput imaging, BODIPY stain; AML12 mouse hepatocytes, oleate lipid droplets; inhibition, % at 6.5 µM; 240,000 compounds, 0.4% hits; AID 1656, 2009;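 active = lipid droplet intensity inhibited by at least 50%, with more than 500 cells counted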
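Assay system: AML12 hepatocytes (mouse); Probe or stimulus: oleic acid at 100 µM to induce lipid droplet formation; Dosing: compound at 6.5 µM only; Schedule: compound with oleate, overnight; Detection: fluorescence imaging, 20x objective, two fields per well; Measure: % inhibition of lipid droplet signal.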
NOD2 RIPK2 PPI: NOD2-RIPK2 binding disruptors in cells, primary screen, fluorescence, CHO cells, BLA complementation. Receptor-interacting serine/threonine-protein kinase 2 (Homo sapiens), O43353. inhibition, % at 4.98 µM. CCF4 ratio. 360,000 compounds, 0.38% hits. AID 624267, 2012; in the data active = inhibition above about 21%
Numbers stand for hits; - = inactive; . = no result shown. Compounds with a hit are over-represented: about 1.6% of the library has one in this group of screens.

SMILES	SR-BI HDL uptake	TLR4-MyD88 BLA	SR-BI uptake up	TLR9-MyD88 inh	Lipid droplet	NOD2 RIPK2 PPI
O=C(/C=C/c1ccncc1)c1ccc(NC(=O)c2ccccc2F)cc1	-	-	-	25	-	64
O=C(N/N=C/c1c[nH]c2ccccc12)c1cc(-c2ccc(-c3ccccc3)cc2)n[nH]1	94	-	-	-	.	-
CC(=O)c1ccc(-c2ccc(C(=O)Nc3nc(-c4ccccn4)cs3)o2)cc1	81	.	-	-	.	-
CCCCN(CCCC)C(=O)c1ccccc1NC(=O)CN1C(=O)c2ccccc2C1=O	-	-	-	-	-	-
CCOC(=O)c1c(-c2ccc(C)o2)csc1NC(=O)CSc1nncs1	-	-	-	-	.	22
CC(c1cccs1)N(C)Cc1nc(CCc2ccccc2)no1 (stereo unspecified)	-	-	-	-	-	-
O=C(Nc1cc(Cl)ccc1Cl)c1ccc(OC(=O)c2ccco2)cc1	-	-	-	-	-	-
Cc1cccc(Nc2nc(-c3sc(C)nc3C)cs2)c1	85	.	-	-	-	-
CCOc1ccc(-c2c(C(=O)N/N=C/c3cccs3)nnn2-c2nonc2N)cc1	80.7	.	-	-	-	-
CC(=O)Nc1ccc(C(=O)COC(=O)C2CC3CCCC(C2)C3=O)cc1 (stereo unspecified)	-	.	-	-	.	-
CCCCCn1c(N)c(-c2nc3ccccc3s2)c2c([N+](=O)[O-])nn(C)c(=O)c21	84	-	-	-	.	-
CC(=O)C(C(C)=O)C(c1ccccc1)c1nc2ccccc2[nH]c1=O (stereo unspecified)	-	.	-	-	-	-
CSc1nnc(C(C)(C)C)c(=O)n1/N=C/c1ccc(Cl)cc1	-	.	-	-	-	-
Cc1ccc(C(=O)Nc2cccc(C(=O)N/N=C/c3ccc(F)cc3)c2)cc1	75.9	.	-	-	-	-
CCN1C(=O)/C(=C2\C=Cc3ccccc3N2CC)SC1=S	74	-	-	-	.	-
COC1=CC(=O)C=C(OC)C1=O	-	.	-	-	.	21.9
CC(=NNC(=O)c1ccncc1)c1ccccc1O	-	.	-	-	.	-
C[C@H]1CN([C@@H](C)CO)C(=O)c2cc(NC(=O)NC3CCCCC3)ccc2O[C@H]1CN(C)C(=O)Nc1ccc(C(F)(F)F)cc1	73.8	.	-	-	.	-
CCOc1ccccc1NC(=O)Cn1nnc(C(=O)NCCc2ccc(OCC)c(OCC)c2)c1N	85	.	-	-	-	-
O=C(Nc1ccc(N2CCOCC2)cc1)c1cc(-c2ccncc2)nc2ccccc12	-	.	-	-	-	-
O=C(N/N=C/c1cc([N+](=O)[O-])ccc1O)c1ccc2c(c1)OCCO2	131	-	-	-	-	-
Fc1cccc(Cc2c(-c3ccco3)nc3c(Cl)cc(C(F)(F)F)cn23)c1	.	.	.	.	.	-
CCC(=O)NNc1nc2c(C)cc(C)cc2s1	-	-	-	-	-	-
Cc1ccnc(NC(=O)c2cccc(NC(=O)CC3SC(N4CCCCC4)=NC3=O)c2)c1 (stereo unspecified)	-	.	-	-	.	-
O=C(CC[C@H]1O[C@@H](n2ccc(=O)[nH]c2=O)[C@H](O)[C@@H]1O)N[C@@H](Cc1ccccc1)C(=O)NCC1CCCCC1	.	.	.	.	.	-
SMILES	SR-BI HDL uptake	TLR4-MyD88 BLA	SR-BI uptake up	TLR9-MyD88 inh	Lipid droplet	NOD2 RIPK2 PPI
COc1ccc(CCn2c(=O)[nH]c3cc(C(=O)N4CCN(c5ccccn5)CC4)ccc3c2=O)cc1OC	80.6	-	-	-	-	-
O=C(OCC(=O)N1CCCC1=O)c1ccc(Cl)cc1[N+](=O)[O-]	-	.	-	-	.	-
Nc1c(C(=O)Nc2ccccc2)sc2nc3c(c(-c4ccco4)c12)CCCC3	-	-	-	-	.	-
CC1=NN(c2ccccc2)C(=O)/C1=C/c1cc(C)n(C2CC2)c1C	71.6	-	-	-	-	-
CSc1ccccc1C(=O)Nc1cccc([N+](=O)[O-])c1	-	-	-	-	-	-
C[C@]12C(=O)N(c3ccc(Br)cc3)C(=O)N1[C@@H]1c3ccccc3OC[C@@H]1[C@H]2c1ccccc1	75	.	-	-	-	-
Cc1[nH]n(-c2nc(-c3ccc(Cl)cc3)cs2)c(=O)c1N=Nc1ccc(O)cc1	110.5	-	-	.	-	-
COc1ccc(-c2nc3ccc(Cl)cn3c2Cc2ccc(C)cc2)cc1OC	.	.	.	.	.	-
Cc1cccc(/C=N/NC(=O)c2c(-c3ccccc3)noc2C)c1O	102	.	-	-	-	-
O=C(CCCC(=O)NN=Cc1ccccc1Cl)NN=Cc1ccccc1Cl	-	.	-	-	.	-
CC(C)(C)NC(=O)C(c1ccccc1)n1c(=O)c(-c2ccccc2)nc2ccccc21 (stereo unspecified)	.	.	.	.	.	-
O=c1oc2ccccc2cc1-c1ccc(O)cc1O	-	-	-	-	-	-
Cc1nc2ccccc2c2oc(C(=O)Nc3ccc(C(C)C)cc3)cc12	-	-	-	-	-	-
COc1ccc(-c2ccnc(SCC(=O)N3CCN(c4ccccc4)CC3)n2)cc1	-	.	-	.	-	-
CN(CC(=O)Nc1ccc(Cl)c(Cl)c1)C(=O)C1CCCC1	-	.	67	-	.	-
Cn1c(=O)c2ncn(CC(=O)N=Nc3c(O)[nH]c4ccccc34)c2n(C)c1=O	.	-	.	.	.	.
CC1Cc2ccccc2N1C(=O)Cn1c(=O)oc2cc(S(=O)(=O)NC3CCCC3)ccc21 (stereo unspecified)	.	-	.	-	.	-
CC1(C)C2C(Cl)(Cl)C2(C)c2ccccc2N1C=O (stereo unspecified)	.	.	.	.	-	-
COc1cccc(-c2cc(C(F)(F)F)n3nc(C(=O)N4CCCCC4c4cccnc4)cc3n2)c1 (stereo unspecified)	77.4	-	-	-	-	-
NC(=S)N/N=C/c1ccc(-c2ccc(SC(F)F)cc2)o1	74.3	.	-	-	-	-
Cc1cccn2c(=S)[nH]nc12	-	.	-	-	.	-
CCOc1ccc(NC(=O)COC(=O)c2cc([N+](=O)[O-])ccc2N2CCOCC2)cc1	-	.	-	-	.	-
COCCCNC(=O)CN(c1cccc(Cl)c1)S(C)(=O)=O	-	-	527	-	.	-
O=C(NNC(=O)c1cc2ccccc2o1)c1ccc(F)cc1	-	.	-	-	.	-
Cc1ccc2c(c1)c1nc3ccccc3nc1n2C	-	.	-	-	-	-
COc1cc(OC)c2cc(C(=O)N/N=C/c3ccccc3O)[nH]c2c1	122.9	.	-	-	.	-
CCN(CC)S(=O)(=O)c1ccc(NC(=O)CNC2CCCCC2)cc1	-	.	-	-	-	-
O=C(Nc1cc(Br)ccc1O)c1cnn2c(C(F)F)cc(C3CC3)nc12	76.7	-	-	-	-	-
CN(C)C1(CN=Cc2cc(Cl)cc([N+](=O)[O-])c2O)CCCCC1	.	.	.	-	-	-
